Source: ChEMBL document CHEMBL1932980, “Structure-activity relationships of 2-amino-3-aroyl-4-[(4-arylpiperazin-1-yl)methyl]thiophenes. Part 2: Probing the influence of diverse substituents at the phenyl of the arylpiperazine moiety on allosteric enhancer activity at the A₁ adenosine receptor” (Bioorg Med Chem, 2012)

Columns and labels:
[1] = target: T1, Adenosine receptor A1 (Homo sapiens) (UniProt P30542); assay: Binding affinity to recombinant human A1 adenosine receptor allosteric site expressed in CHO cells assessed as potentiation of CCPA-induced [3H]DPCPX displacement at 10 uM after 90 mins relative to control; type: cell-based
T1 sequence (whole entry): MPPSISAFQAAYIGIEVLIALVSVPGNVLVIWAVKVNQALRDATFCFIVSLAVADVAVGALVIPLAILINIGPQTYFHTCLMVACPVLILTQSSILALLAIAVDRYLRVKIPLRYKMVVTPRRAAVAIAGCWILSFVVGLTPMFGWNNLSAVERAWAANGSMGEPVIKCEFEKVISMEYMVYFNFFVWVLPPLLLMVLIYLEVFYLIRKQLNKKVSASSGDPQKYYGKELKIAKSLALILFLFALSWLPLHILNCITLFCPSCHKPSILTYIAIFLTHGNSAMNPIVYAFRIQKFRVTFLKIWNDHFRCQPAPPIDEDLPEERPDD
Outline: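 Competition of CCPA (0.01 nM–1 µM) against 1 nM [3H]DPCPX on hA1CHO membranes, run in triplicate, 90 min at 25 °C, in 50 mM Tris–HCl pH 7.4, with or without test compound at 10 µM. Nonspecific binding taken with 1 µM DPCPX. Ki by Cheng–Prusoff. Shift = Ki(CCPA)/Ki(CCPA + 10 µM compound).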

[2] = target: T2, Adenosine receptor A3 (Homo sapiens) (UniProt P0DMS8); assay: Displacement of [3H]MRE3008F20 from recombinant human A3 adenosine receptor expressed in CHO cells at 10 uM after 120 mins by scintillation counting; type: cell-based
T2 sequence (whole entry): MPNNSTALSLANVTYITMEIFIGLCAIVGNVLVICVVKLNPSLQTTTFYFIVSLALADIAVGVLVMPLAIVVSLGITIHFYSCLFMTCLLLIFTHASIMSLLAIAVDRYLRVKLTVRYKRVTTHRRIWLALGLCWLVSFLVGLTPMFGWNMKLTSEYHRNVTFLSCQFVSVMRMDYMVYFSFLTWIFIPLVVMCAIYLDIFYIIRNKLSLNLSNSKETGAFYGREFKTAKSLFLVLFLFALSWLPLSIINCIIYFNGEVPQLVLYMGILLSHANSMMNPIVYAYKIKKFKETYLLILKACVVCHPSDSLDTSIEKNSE
Outline: (§1)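 Membranes from hA3CHO cells incubated with 2 nM [3H]MRE 3008F20 in 50 mM Tris–HCl, 10 mM MgCl2, 1 mM EDTA, pH 7.4 at 4 °C for 120 min. Compound added from a 100-fold DMSO stock, 1% DMSO final, also in controls. Separated by GF/B filtration and counted by scintillation. Result given as % of control specific binding.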

[3] = target: T1, Adenosine receptor A1 (Homo sapiens); assay: Binding affinity to recombinant human A1 adenosine receptor allosteric site expressed in CHO cells assessed as [3H]CCPA Bmax shift at 10 uM after 90 mins relative to control; type: cell-based
Outline: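 Saturation binding of [3H]CCPA (0.05–20 nM) to hA1CHO membranes. Membranes pretreated with adenosine deaminase 3 UI/mL for 30 min at 37 °C. Run in triplicate, 90 min at 25 °C, in 50 mM Tris–HCl pH 7.4, with or without test compound at final 10 µM. Nonspecific binding taken with 1 µM R-PIA. Bmax fitted by LIGAND. Shift is the fold of Bmax increase over control.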

[4] = target: T1, Adenosine receptor A1 (Homo sapiens); assay: Allosteric enhancer activity at recombinant human A1 adenosine receptor expressed in CHO cells assessed as change in forskolin-induced cAMP production at 10 uM after 6 mins by radioimmunoassay; type: functional, cell-based
Outline: (§2)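 hA1CHO cells (about 8000 fmol/mg protein) thawed from low-passage stocks, grown in Ham's F-12 with 10% FBS and G-418, then plated 48 h. Test compound at 0.01, 0.1, 1 or 10 µM with CPA (0.05–0.1 nM) for 6 min at 36 °C. Stopped with HCl (final 50 mM). cAMP in acidified extracts measured by radioimmunoassay. Reference enhancer run in each experiment. Four experiments per concentration.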

[5] = target: T1, Adenosine receptor A1 (Homo sapiens); assay: Allosteric enhancer activity at recombinant human A1 adenosine receptor expressed in CHO cells assessed as change in forskolin-induced cAMP production at 0.01 uM after 6 mins by radioimmunoassay; type: functional, cell-based; outline: as §2
[6] = target: Adenosine receptor A2a (Homo sapiens) (UniProt P29274); assay: Displacement of [3H]ZM241385 from recombinant human A2A adenosine receptor expressed in CHO cells at 10 uM after 60 mins by scintillation counting; type: cell-based
Adenosine receptor A2a (Homo sapiens), sequence (P29274 whole entry): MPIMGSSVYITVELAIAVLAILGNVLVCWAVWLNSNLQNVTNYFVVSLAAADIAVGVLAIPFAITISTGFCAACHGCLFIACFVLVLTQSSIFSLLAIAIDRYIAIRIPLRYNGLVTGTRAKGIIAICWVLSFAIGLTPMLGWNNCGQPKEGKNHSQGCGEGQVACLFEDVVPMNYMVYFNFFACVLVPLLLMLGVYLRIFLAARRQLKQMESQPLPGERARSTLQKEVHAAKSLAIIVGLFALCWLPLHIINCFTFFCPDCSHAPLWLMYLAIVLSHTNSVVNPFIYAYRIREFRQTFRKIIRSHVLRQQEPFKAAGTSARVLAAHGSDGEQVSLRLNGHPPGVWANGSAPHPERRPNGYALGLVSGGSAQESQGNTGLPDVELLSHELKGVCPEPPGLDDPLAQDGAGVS
Outline: as §1, with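 “hA2ACHO” for “hA3CHO”, “1” for “2”, “[3H]ZM 241385” for “[3H]MRE 3008F20”, “MgCl2,” for “MgCl2, 1 mM EDTA,”, “60” for “120”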

[7] = target: T1, Adenosine receptor A1 (Homo sapiens); assay: Binding affinity to recombinant human A1 adenosine receptor allosteric site expressed in CHO cells assessed as [3H]DPCPX Bmax shift at 10 uM after 90 mins relative to control; type: cell-based
Outline: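 Saturation binding of [3H]DPCPX (0.05–20 nM) to hA1CHO membranes, run in triplicate, 90 min at 25 °C, in 50 mM Tris–HCl pH 7.4, with or without test compound at final 10 µM. Nonspecific binding taken with 1 µM DPCPX. KD and Bmax fitted by LIGAND. Shift is the fold of Bmax increase over control.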

[8] = target: T1, Adenosine receptor A1 (Homo sapiens); assay: Allosteric enhancer activity at recombinant human A1 adenosine receptor expressed in CHO cells assessed as change in forskolin-induced cAMP production at 1 uM after 6 mins by radioimmunoassay; type: functional, cell-based; outline: as §2
[9] = target: T1, Adenosine receptor A1 (Homo sapiens); assay: Allosteric enhancer activity at recombinant human A1 adenosine receptor expressed in CHO cells assessed as change in forskolin-induced cAMP production at 0.1 uM after 6 mins by radioimmunoassay; type: functional, cell-based; outline: as §2
[10] = target: T1, Adenosine receptor A1 (Homo sapiens); assay: Displacement of [3H]DPCPX from recombinant human A1 adenosine receptor expressed in CHO cells at 10 uM after 120 mins by scintillation counting; type: cell-based
Outline: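 Membranes from hA1CHO cells incubated with 1 nM [3H]DPCPX in 50 mM Tris–HCl pH 7.4 at 25 °C for 120 min. Compound added from a 100-fold DMSO stock, so 1% DMSO final, also present in controls. Bound ligand separated on GF/B filters and counted by scintillation. Result given as % of control specific binding.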

| SMILES | fold change (FC) [1] | inhibition [2] [%] | fold change (FC) [3] | Activity [4] [%] | Activity [5] [%] | inhibition [6] [%] | fold change (FC) [7] | Activity [8] [%] | Activity [9] [%] | inhibition [10] [%] |
| --- | --- | --- | --- | --- | --- | --- | --- | --- | --- | --- |
| Nc1scc(CN2CCN(c3cccc4ccccc34)CC2)c1C(=O)c1ccc(Cl)cc1 | 1.3 | 0 | 1.1 | -21 | 8.7 | 0 | 0.9 | 2.9 | 0 | 1 |
| Nc1scc(CN2CCN(C3CCCC3)CC2)c1C(=O)c1ccc(Cl)cc1 | 1.3 | 3 | 1.1 | -30 | 9.1 | 3 | 0.9 | 10 | 2.1 | 0 |
| Nc1scc(CN2CCN(c3ccc(Cl)c(C(F)(F)F)c3)CC2)c1C(=O)c1ccc(Cl)cc1 | 4.5 | 3 | 5.7 | -60 | -2.5 | 0 | 1 | -47 | -12 | 0 |
| Nc1scc(CN2CCN(c3cccc(F)c3F)CC2)c1C(=O)c1ccc(Cl)cc1 | 4 | 0 | 4.8 | -79 | -13 | 0 | 1 | -66 | -5.2 | 0 |
| Nc1scc(CN2CCN(c3ccc(F)cc3F)CC2)c1C(=O)c1ccc(Cl)cc1 | 4.8 | 0 | 6.1 | -82 | 0 | 0 | 1 | -66 | -17 | 1 |
| Nc1scc(CN2CCN(Cc3ccc(F)cc3)CC2)c1C(=O)c1ccc(Cl)cc1 | 3.1 | 1 | 3.7 | -82 | 2.2 | 0 | 0.9 | -34 | -3.9 | 0 |

Further lines, results first:

| fold change (FC) [1] | inhibition [2] [%] | fold change (FC) [3] | Activity [4] [%] | Activity [5] [%] | inhibition [6] [%] | fold change (FC) [7] | Activity [8] [%] | Activity [9] [%] | inhibition [10] [%] | SMILES |
| --- | --- | --- | --- | --- | --- | --- | --- | --- | --- | --- |
| 1.2 | 2 | 1.1 | -15 | -4 | 0 | 0.9 | -8.3 | 1.4 | 1 | Nc1scc(CN2CCN(c3ccncc3)CC2)c1C(=O)c1ccc(Cl)cc1 |
| 4.3 | 0 | 5.3 | -80 | -8.2 | 3 | 1 | -72 | -30 | 0 | Nc1scc(CN2CCN(c3cccc(C(F)(F)F)c3)CC2)c1C(=O)c1ccc(Cl)cc1 |
| 3.5 | 0 | 4.2 | -77 | 1 | 1 | 1 | -57 | 3.2 | 2 | Nc1scc(CN2CCN(c3cccc(Cl)c3Cl)CC2)c1C(=O)c1ccc(Cl)cc1 |
| 2.9 | 1 | 3.3 | -47 | 15 | 0 | 0.9 | -2.2 | 0 | 0 | Nc1scc(CN2CCN(c3c(Cl)cccc3Cl)CC2)c1C(=O)c1ccc(Cl)cc1 |
